Data published in ChEMBL document CHEMBL1144723, “Antiproliferative limonoids of a Malleastrum sp. from the Madagascar rainforest” (J Nat Prod, 2008).

Columns and labels:
Format in all cases: functional, cell-based
A2780 = assay: Antiproliferative activity against human A2780 cells after 96 hrs by CellTiter-Glo luminescent cell viability assay; details: A2780, 96 h
[1] = Antiproliferative activity against human HS22T1 cells after 96 hrs by CellTiter-Glo luminescent cell viability assay; details: HS22T1, 96 h
Procedure, shortened: (§1)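 Cells were cultured with compound present continuously at 0.3–10000 nM, or without compound, for 96 h. Growth was read by ATP luminescence (CellTiter-Glo). IC50 is the concentration giving 50% growth inhibition versus untreated cells. Vinblastine served as the positive control. Two separate replicate experiments were run.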

U-937 = assay: Antiproliferative activity against human U937 cells after 96 hrs by CellTiter-Glo luminescent cell viability assay; details: U-937, 96 h; procedure, shortened: as §1
HT-29 = assay: Antiproliferative activity against human HT29 cells after 96 hrs by CellTiter-Glo luminescent cell viability assay; details: HT-29, 96 h; procedure, shortened: as §1
MDA-MB-435 = assay: Antiproliferative activity against human MDA-MB-435 cells after 96 hrs by CellTiter-Glo luminescent cell viability assay; details: MDA-MB-435, 96 h; procedure, shortened: as §1

Structure (SMILES) | IC50 (A2780) | IC50 [1] | IC50 (U-937) | IC50 (HT-29) | IC50 (MDA-MB-435)
CC(=O)O[C@]12OC[C@@]3(C)C(=O)C[C@@H](O)[C@@](C)([C@@H]13)[C@H]1[C@@H](O)[C@H](OC(=O)C(C)C)[C@@]3(C)[C@H](c4ccoc4)C[C@H]4O[C@]43[C@]1(C)C2=O [MALLEASTRONE C] | 18 µM |  |  |  | 
CC(=O)O[C@]12OC[C@@]3(C)C(=O)C=C[C@@](C)([C@@H]13)[C@H]1[C@@H](O)[C@H](OC(=O)C(C)C)[C@@]3(C)[C@H](c4ccoc4)C[C@H]4O[C@]43[C@]1(C)C2=O [MALLEASTRONE A] | 0.49 µM | 0.24 µM | 0.2 µM | 0.24 µM | 0.41 µM
CC[C@H](C)C(=O)O[C@H]1[C@H](O)[C@@H]2[C@@]3(C)C=CC(=O)[C@]4(C)CO[C@](OC(C)=O)(C(=O)[C@@]2(C)[C@@]25O[C@@H]2C[C@@H](c2ccoc2)[C@]15C)[C@H]34 [MALLEASTRONE B] | 0.63 µM | 0.23 µM | 0.19 µM | 0.22 µM | 0.34 µM
CC[C@]1(O)C[C@@H]2CN(CCc3c([nH]c4ccccc34)[C@@](C(=O)OC)(c3cc4c(cc3OC)N(C)[C@H]3[C@@](O)(C(=O)OC)[C@H](OC(C)=O)[C@]5(CC)C=CCN6CC[C@]43[C@@H]65)C2)C1 [VINBLASTINE] |  | 0.00138 µM | 0.00049 µM | 0.00053 µM | 0.00027 µM
